Assay results reported in article PMC3326416 (Journal of the American Chemical Society, 2012).
Values joined by “and” are separate entries in the source; they are usually repeats but may differ in a detail not shown here. Equal entries are not always repeated. “Also recorded” adds a separate entry of the source.

Legend:
[1] = test system: PME-1; conditions: acylation of active-site serine nucleophile; cited from earlier work
[2] = molecular target: T1, PME-1 (Mus musculus, UniProt Q8BVQ5); assay: ABPP-SILAC in Neuro-2A cells, PME-1; type: cell-based; conditions: 100 nM, 2 h
T1 sequence (Q8BVQ5 1-386): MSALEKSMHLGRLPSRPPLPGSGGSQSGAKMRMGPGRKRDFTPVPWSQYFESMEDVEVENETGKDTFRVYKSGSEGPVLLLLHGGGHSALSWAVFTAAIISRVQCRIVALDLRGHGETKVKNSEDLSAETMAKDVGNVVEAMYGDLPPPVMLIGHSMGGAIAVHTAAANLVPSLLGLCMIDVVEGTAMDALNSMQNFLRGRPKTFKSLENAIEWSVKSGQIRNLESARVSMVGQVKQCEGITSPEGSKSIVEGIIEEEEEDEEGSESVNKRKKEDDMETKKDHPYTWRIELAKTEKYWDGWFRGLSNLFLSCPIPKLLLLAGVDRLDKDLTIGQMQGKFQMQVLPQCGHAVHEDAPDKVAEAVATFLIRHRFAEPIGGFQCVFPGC
Summary of the method: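 Neuro-2A cells were grown in isotopically light or heavy amino acids: light cells got DMSO, heavy cells got test compound at 100 nM for 2 h. Proteomes were labelled with FP-biotin, mixed 1:1, avidin-enriched and analysed by LC/LC-MS/MS on an LTQ-Velos Orbitrap. Activity is the heavy:light MS1 ion ratio of tryptic peptides, reported as mean ± SEM over all peptides quantified per hydrolase.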

[3] = molecular target: T1, PME-1; assay: Gel-based ABPP in situ in Neuro2A cells, PME-1; type: cell-based; conditions: up to 10 µM, 2 h
Summary of the method: (§1)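 Intact Neuro-2A cells were treated with test compound at 10–0.001 µM for 2 h. Membrane and soluble proteomes were then analysed by gel-based competitive ABPP, and IC50 was derived from the gel signal. Data are mean ± SEM, n = 3/group.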

[4] = molecular target: T2, ABHD10 (Mus musculus, UniProt Q6PE15); assay: ABPP-SILAC in Neuro-2A cells, ABHD10; type: cell-based
T2 sequence (Q6PE15 44-297): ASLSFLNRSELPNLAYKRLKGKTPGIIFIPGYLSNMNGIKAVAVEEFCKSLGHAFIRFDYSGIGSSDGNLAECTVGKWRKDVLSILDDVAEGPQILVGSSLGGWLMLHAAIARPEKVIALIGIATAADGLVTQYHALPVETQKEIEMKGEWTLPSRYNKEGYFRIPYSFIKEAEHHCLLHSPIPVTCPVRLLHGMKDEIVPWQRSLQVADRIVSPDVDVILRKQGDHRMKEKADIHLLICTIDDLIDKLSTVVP

[5] = test system: serine hydrolases; assay: Gel-based ABPP in situ in Neuro2A cells, off-target serine hydrolases; type: cell-based, mouse
Summary of the method: as §1

[6] = molecular target: T2, ABHD10; assay: Competitive ABPP of Neuro2A proteomes; type: biochemical
[7] = molecular target: T2, ABHD10; assay: Gel-based ABPP in situ in Neuro2A cells, ABHD10; type: cell-based; conditions: single treatment, 250 nM
Summary of the method: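 Neuro-2A cells received a single in situ treatment with test compound at 250 nM. ABHD10 activity was then followed by gel-based ABPP of cell proteomes over a period of up to 6 h after treatment.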

[8] = molecular target: T2, ABHD10; assay: ABPP-SILAC in BW5147-derived mouse T-cell hybridoma cells, ABHD10; type: cell-based
Summary of the method: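 ABPP-SILAC in a second line, BW5147-derived mouse T-cell hybridoma cells. Cells were cultured in light or heavy amino acids and treated with DMSO or test compound. Proteomes were FP-biotin-labelled, combined 1:1, avidin-enriched and analysed by LC/LC-MS/MS. Serine hydrolase activity was quantified from heavy:light MS1 ratios of tryptic peptides.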

COC(=O)N1C(=O)[C@](c2ccccc2)(C2CCCC2)N1C(=O)OC [ABL127]
inhibition of PME-1 in cells and mice [1]: irreversibly inhibit | disruption of PME-1 activity (ABPP-SILAC) [2]: complete and selective disruption; also recorded: selective inhibition

CCC1(c2ccc(C)cc2)C(=O)N(C(=O)OC(C)C)N1C(=O)OC(C)C (centres unmarked) [ABL303]
inhibition of PME-1 in situ [3]: no significant inhibition | inhibition of ABHD10 (ABPP-SILAC), in words ([4]; 100 nM, 2 h): selective inhibition | loss in ABHD10 activity ([4]; 100 nM, 2 h, ABPP-SILAC, ~40 serine hydrolase activities detected): > 95% | inhibition of ABHD10 at higher concentration ([4]; 250 nM): complete and selective inhibition | concentration at which off-targets are detected [5]: ≥ 1 µM | selectivity for ABHD10 over ABHD6, PREP, PME-1, and other serine hydrolases [6]: at least 40 fold | IC50 ([6]; read-out: IC50 ABHD10, in vitro): ~30 nM and 30 nM | time complete inhibition of ABHD10 was maintained [7]: at least 6 h | inhibition of ABHD10 in second cell line [8]: complete and selective inhibition
